Measurements: ChEMBL document CHEMBL1141250, “Isolation, structure, and coccidiostat activity of coccidiostatin A” (J Nat Prod, 2007)
Calls of active or inactive are those of the source. The rule behind the calls is not given here.

Experiments:
[1] = tested on: Besnoitia jellisoni; experiment: Antiprotozoal activity against Besnoitia jellisoni trophozoites in HFF cells assessed as intactness of cell monolayer after 4 days by Ex-Bes assay; format: functional; conditions: 96 h, read-out: ED50 (the source's name)
Summary of the method: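 Whole-cell in vitro Ex-Bes (extended Besnoitia) assay: B. jellisoni trachyzoites treated with test compounds. ED50 is the concentration giving 50% reduction of trachyzoites relative to an untreated control, read visually. Value is the average of two experiments run in duplicate.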

[2] = tested on: Eimeria tenella; experiment: Anticococcidal activity against Eimeria tenella infected chick at 416 ppm, po; format: functional, organism-based
Summary of the method: (§1)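 In vivo test in the minibird assay for coccidiosis (MAC) using Eimeria-infected chickens. Compounds were tested as purified material. Activity in this assay guided fractionation of the fungal extract.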

[3] = tested on: Eimeria acervulina; experiment: Anticococcidal activity against Eimeria acervulina infected chick at 416 ppm, po; format: functional, organism-based; summary of the method: as §1
[4] = tested on: Eimeria mitis; experiment: Anticococcidal activity against Eimeria mitis infected chick at 416 ppm, po; format: functional, organism-based; summary of the method: as §1
[5] = tested on: Eimeria maxima; experiment: Anticococcidal activity against Eimeria maxima infected chick at 416 ppm, po; format: functional, organism-based; summary of the method: as §1
[6] = tested on: Eimeria praecox; experiment: Anticococcidal activity against Eimeria praecox infected chick at 416 ppm, po; format: functional; summary of the method: as §1
[7] = tested on: Eimeria tenella; experiment: Anticococcidal activity against Eimeria tenella infected chick at 28 mg/kg, ip; format: functional, organism-based; design: dose 28 mg/kg; summary of the method: as §1
[8] = tested on: Eimeria acervulina; experiment: Anticococcidal activity against Eimeria acervulina infected chick at 28 mg/kg, ip; format: functional, organism-based; design: dose 28 mg/kg; summary of the method: as §1
[9] = tested on: Eimeria mitis; experiment: Anticococcidal activity against Eimeria mitis infected chick at 28 mg/kg, ip; format: functional, organism-based; design: dose 28 mg/kg; summary of the method: as §1
[10] = tested on: Eimeria maxima; experiment: Anticococcidal activity against Eimeria maxima infected chick at 28 mg/kg, ip; format: functional, organism-based; design: dose 28 mg/kg; summary of the method: as §1
[11] = tested on: Eimeria praecox; experiment: Anticococcidal activity against Eimeria praecox infected chick at 28 mg/kg, ip; format: functional, organism-based; design: dose 28 mg/kg; summary of the method: as §1
[12] = tested on: HFF; experiment: Cytotoxicity against human HFF cells at 1 ug/ml by Ex-Bes assay; format: cell-based
[13] = tested on: HFF; experiment: Cytotoxicity against human HFF cells at =< 0.125 ug/ml by Ex-Bes assay; format: cell-based
[14] = tested on: Eimeria tenella; experiment: Anticococcidal activity against Eimeria tenella infected chick assessed as reduction of oocyst at 150 ppm after 48 hrs relative to control; format: functional; design: scale not given: the % may be the effect or the level left; summary of the method: as §1
[15] = tested on: Eimeria acervulina; experiment: Anticococcidal activity against Eimeria acervulina infected chick assessed as reduction of oocyst at 150 ppm after 48 hrs relative to control; format: functional; design: scale not given: the % may be the effect or the level left; summary of the method: as §1
[16] = tested on: Eimeria acervulina; experiment: Anticococcidal activity against Eimeria acervulina infected chick assessed as reduction of oocyst at 75 ppm after 48 hrs relative to control; format: functional; design: scale not given: the % may be the effect or the level left; summary of the method: as §1
[17] = tested on: Eimeria mitis; experiment: Anticococcidal activity against Eimeria mitis infected chick assessed as reduction of oocyst at 150 ppm after 48 hrs relative to control; format: functional; design: scale not given: the % may be the effect or the level left; summary of the method: as §1
[18] = tested on: Eimeria maxima; experiment: Anticococcidal activity against Eimeria maxima infected chick assessed as reduction of oocyst at 75 ppm after 48 hrs relative to control; format: functional, organism-based; summary of the method: as §1
[19] = tested on: Eimeria praecox; experiment: Anticococcidal activity against Eimeria praecox infected chick assessed as reduction of oocyst at 75 ppm after 48 hrs relative to control; format: functional; summary of the method: as §1
[20] = tested on: HFF; experiment: Cytotoxicity against human HFF cells at 500 ppm by Ex-Bes assay; format: cell-based
[21] = tested on: Eimeria maxima; experiment: Anticococcidal activity against Eimeria maxima infected chick assessed as reduction of oocyst at 150 ppm after 48 hrs relative to control; format: functional, organism-based; summary of the method: as §1
[22] = tested on: Eimeria praecox; experiment: Anticococcidal activity against Eimeria praecox infected chick assessed as reduction of oocyst at 150 ppm after 48 hrs relative to control; format: functional; summary of the method: as §1
[23] = tested on: Eimeria tenella; experiment: Anticococcidal activity against Eimeria tenella infected chick at 75 to 150 ppm; format: functional, organism-based; summary of the method: as §1
[24] = tested on: Eimeria acervulina; experiment: Anticococcidal activity against Eimeria acervulina infected chick at 75 to 150 ppm; format: functional, organism-based; summary of the method: as §1
[25] = tested on: Eimeria mitis; experiment: Anticococcidal activity against Eimeria mitis infected chick at 75 to 150 ppm; format: functional, organism-based; summary of the method: as §1
[26] = tested on: Eimeria maxima; experiment: Anticococcidal activity against Eimeria maxima infected chick at 75 to 150 ppm; format: functional, organism-based; summary of the method: as §1
[27] = tested on: Eimeria praecox; experiment: Anticococcidal activity against Eimeria praecox infected chick at 75 to 150 ppm; format: functional; summary of the method: as §1

CC(=C/C(C)=C\[C@]1(C)O[C@@H](C)[C@]2(C)O[C@@H]21)/C=C(C)\C=C(C)/C=C(\C)[C@@H]1OC(=O)C(C)(C)C(=O)[C@H]1C [EMECORRGATIN A]
EC50 [1]: 1390 nM | Activity [2]: inactive | Activity [3]: inactive | Activity [4]: inactive | Activity [5]: inactive | Activity [6]: inactive | Activity [7]: inactive | Activity [8]: inactive | Activity [9]: inactive | Activity [10]: inactive | Activity [11]: inactive

CCC(=O)CCCCC[C@@H]1NC(=O)[C@H]2CCCCN2C(=O)[C@H]([C@@H](C)CC)NC(=O)[C@H](Cc2cn(OC)c3ccccc23)NC1=O [APICIDIN]
EC50 [1]: < 280 nM | Activity [12]: Toxic | Activity [13]: Non-toxic

CC1=C[C@@]2(C)O[C@@H](C)[C@@](C)(O)[C@H]2[C@@H]1/C=C/C=C/C=C/C=C/C1(C)C2OC(=O)C1(C)C(=O)C2C (stereo partly drawn) [COCCIDIOSTATIN A]
Activity [14]: 59% | Activity [15]: 74% | Activity [16]: 64% | Activity [17]: 44% | Activity [18]: inactive | Activity [19]: inactive | Activity [20]: Non-toxic | Activity [21]: inactive | Activity [22]: inactive | Activity [23]: Active | Activity [24]: Active | Activity [25]: Active | Activity [26]: Active | Activity [27]: Active
